The record followed here is ChEMBL document CHEMBL2086359, “Tormentic acid derivatives: synthesis and apoptotic activity” (Eur J Med Chem, 2012).

Experiment [1] relates to 8505C. The experiment in a line: Induction of apoptosis in human 8505C cells migration of phosphatidylserine from inner to outer cell membrane at 3.5 uM after 6 hrs by Annexin V-FITC/PI based FACS analysis. It counts as functional. Background: A flow cytometer gives signals particle by particle.
Experiment [2] can be described thus: Cytotoxicity against human A253 cells after 96 hrs by SRB assay. Type of experiment: functional, cell-based. In a few lines:
(§1)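 Monolayer cultures kept in RPMI 1640 with 10% heat-inactivated FBS and penicillin/streptomycin at 37 °C, 5% CO2. Exponentially growing cells were seeded and treated 24 h later with serial dilutions (0–30 µM) for 96 h, with DMSO or DMF at most 0.5% final. Cells were fixed with 10% TCA at 4 °C and stained with 0.4% SRB for about 30 min. Plates were washed with 1% acetic acid and the dye dissolved in 10 mM Tris base. Absorbance was read at 570 nm and survival taken relative to untreated controls. IC50 was estimated from dose–response curves, averaged from at least 5 independent experiments.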
For orientation: The SRB assay estimates cell density from bound dye.

In the next experiment the test system is NIH3T3. The experiment in a line: Cytotoxicity against mouse NIH/3T3 cells after 96 hrs by SRB assay. Type of experiment: cell-based. Summed up: as §1
The test system of experiment [3] is 8505C. In words: Cytotoxicity against human 8505C cells after 96 hrs by SRB assay. It counts as functional, cell-based. Summed up:
as §1

Experiment [4] in a line: Cytotoxicity against human 518A2 cells after 96 hrs by SRB assay. Type of experiment: functional, cell-based. In a few lines:
as §1

The subject of another experiment is DLD-1. In words: Cytotoxicity against human DLD1 cells after 96 hrs by SRB assay. Type of experiment: functional, cell-based. In a few lines:
as §1

Experiment [5] has as its system 8505C. In words: Induction of apoptosis in human 8505C cells assessed as induction of cell death after 24 to 48 hrs by AO/PI exclusion dye assay. It counts as functional, cell-based. Summed up: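 About 1×10^6 cells were grown in 25 cm2 flasks to 80% and given compound-loaded medium for 24–48 h, with blank medium as control. Cells were recovered from the supernatant (300 g, 4 °C), washed and resuspended in PBS. They were mixed 1:1 with AO/PI solution and viewed by fluorescence microscopy: green cells were scored as apoptotic, red as necrotic.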

In experiment [6] the test system is 518A2. In words: Induction of apoptosis in human 518A2 cells after 24 to 48 hrs by DNA laddering assay. It counts as functional, cell-based. In a few lines: (§2)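 About 1×10^6 cells were grown in 25 cm2 flasks to 80% and exposed to compound-loaded medium for 24–48 h, with blank medium as control. Cells were collected from the supernatant (300 g, 4 °C), washed in PBS and lysed. Lysates were digested with RNase for 2 h at 37 °C, then with proteinase K for 12 h at 50 °C. DNA was run on agarose gel electrophoresis ([…], 2 h).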

Experiment [7] in a line: Cytotoxicity against human WW030272 cells after 96 hrs by SRB assay. It counts as cell-based. Summed up:
as §1

Another experiment concerns MCF7. The experiment in a line: Cytotoxicity against human MCF7 cells after 96 hrs by SRB assay. Type of experiment: functional, cell-based. Summed up: as §1
Experiment [8] relates to 8505C. In words: Induction of apoptosis in human 8505C cells after 24 to 48 hrs by DNA laddering assay. Type of experiment: functional, cell-based. In a few lines: as §2
In a further experiment the test system is A549. In words: Cytotoxicity against human A549 cells after 96 hrs by SRB assay. It counts as functional, cell-based. Summed up:
as §1

The test system of a further experiment is A2780. The experiment in a line: Cytotoxicity against human A2780 cells after 96 hrs by SRB assay. It counts as functional, cell-based. Summed up:
as §1

Experiment [9] concerns 8505C. In words: Induction of apoptosis in human 8505C cells assessed as migration of phosphatidylserine from inner to outer cell membrane at 30 uM after 6 hrs by Annexin V-FITC/PI based FACS analysis. It counts as functional.
In experiment [10] the test system is 518A2. The experiment in a line: Induction of apoptosis in human 518A2 cells assessed as condensation of chromatin at 30 uM after 24 hrs by acridine orange based fluorescence microscopy analysis. Type of experiment: functional, cell-based. Summed up:
(§3)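 They were treated with 30 µM compound, and the next day washed with PBS and stained with acridine orange. Living cells were inspected by fluorescence microscopy for chromatin condensation and nuclear membrane blebbing.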

For experiment [11], the system named is 8505C. The experiment in a line: Induction of apoptosis in human 8505C cells assessed as blebbing of nuclear membrane at 30 uM after 24 hrs by acridine orange based fluorescence microscopy analysis. Type of experiment: functional, cell-based. In a few lines:
as §3

Experiment [12] has as its system 8505C. In words: Induction of apoptosis in human 8505C cells assessed as condensation of chromatin at 30 uM after 24 hrs by acridine orange based fluorescence microscopy analysis. Type of experiment: functional, cell-based. Summed up: as §3
Experiment [13] concerns 518A2. The experiment in a line: Induction of apoptosis in human 518A2 cells assessed as blebbing of nuclear membrane at 30 uM after 24 hrs by acridine orange based fluorescence microscopy analysis. It counts as functional, cell-based. Summed up: as §3

Each structure is given as a SMILES string. The source made the active and inactive calls. The calls are words filed in the database; no cut-off is given here. Some results are limits rather than exact numbers.

For the molecule `COC(=O)[C@]12CC[C@@H](C)[C@@](C)(O)[C@H]1C1=CC[C@@H]3[C@@]4(C)C[C@@H](OC(=O)CCl)[C@H](OC(=O)CCl)C(C)(C)[C@@H]4CC[C@@]3(C)[C@]1(C)CC2`, the result in the experiment on 8505C [1], in the experiment on 8505C [5], in the experiment with 518A2 [6] and in the experiment on 8505C [8] was Active. The IC50 in [2] was 1.6 µmol; in the experiment on NIH3T3 it was 1.1 µmol; in the experiment on 8505C [3], 1.6 µmol; in experiment [4] it was 1.1 µmol; with DLD-1 it was 2.2 µmol; in [7] it was 3.4 µmol. Besides, the IC50 was 1.5 µmol in the experiment on MCF7, 1.2 µmol with A549 and 0.8 µmol in the experiment on A2780.

With `C[C@@H]1CC[C@]2(C(=O)O)CC[C@]3(C)C(=CC[C@@H]4[C@@]5(C)C[C@@H](O)[C@H](O)C(C)(C)[C@@H]5CC[C@]43C)[C@@H]2[C@]1(C)O` [TOMENTIC ACID], the IC50 in experiment [2] is more than 30 µmol; in the experiment on NIH3T3, more than 30 µmol; with 8505C [3], 23.4 µmol; in experiment [4], more than 30 µmol; with DLD-1, 31 µmol; in experiment [7] it was 47.7 µmol. The IC50 was 32.3 µmol in the experiment with MCF7, 31 µmol with A549 and more than 30 µmol in the experiment with A2780. For the same molecule, the outcome in the experiment with 8505C [5], in the experiment on 518A2 [6], in the experiment on 8505C [8] and in the experiment with 8505C [9] was Active.

In the case of `COC(=O)[C@]12CC[C@@H](C)[C@@](C)(O)[C@H]1C1=CC[C@@H]3[C@@]4(C)C[C@@H](O)[C@H](O)C(C)(C)[C@@H]4CC[C@@]3(C)[C@]1(C)CC2` [TORMENTIC ACID METHYL ESTER], the result in the experiment on 518A2 [10], in the experiment on 8505C [11], in the experiment on 8505C [12], with 518A2 [13], in the experiment with 8505C [5] and in the experiment on 518A2 [6] was Active. Further, the result in the experiment with 8505C [8] was Active. Further, the IC50 in [2] is 17 µmol; in the experiment on NIH3T3 it was 15.6 µmol; with 8505C [3], 42 µmol; in [4] it was 31.3 µmol; in the experiment on DLD-1, 37.4 µmol; in experiment [7], 47.5 µmol. Further, the IC50 in the experiment on MCF7 turned out to be 31.3 µmol; in the experiment on A2780 it was 23.9 µmol.
